Screening data as filed in PubChem.
This is a sample that favours compounds with a hit; in the whole collection about 3.8% have one here.
NPY Y2 blocker = antagonists of human neuropeptide Y receptor Y2; P49146; NPY-Y2 expressing cells, antagonist mode; inhibition, % at 2.7 µM; hit rate 0.99% among 140,000
NPY-Y1 antag = antagonists of human neuropeptide Y receptor Y1; AID 1040; hit rate 1% among 200,000; inhibition, % at 3.6 µM; HEK293-CNG Y1 cells, membrane potential fluorescence; NPY at EC95, then isoproterenol; P25929;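 active means inhibition above the campaign mean inhibition of all tested compounds plus 3 SD, cut at about 20% in these data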
Target sequence (P25929 whole entry, looked up): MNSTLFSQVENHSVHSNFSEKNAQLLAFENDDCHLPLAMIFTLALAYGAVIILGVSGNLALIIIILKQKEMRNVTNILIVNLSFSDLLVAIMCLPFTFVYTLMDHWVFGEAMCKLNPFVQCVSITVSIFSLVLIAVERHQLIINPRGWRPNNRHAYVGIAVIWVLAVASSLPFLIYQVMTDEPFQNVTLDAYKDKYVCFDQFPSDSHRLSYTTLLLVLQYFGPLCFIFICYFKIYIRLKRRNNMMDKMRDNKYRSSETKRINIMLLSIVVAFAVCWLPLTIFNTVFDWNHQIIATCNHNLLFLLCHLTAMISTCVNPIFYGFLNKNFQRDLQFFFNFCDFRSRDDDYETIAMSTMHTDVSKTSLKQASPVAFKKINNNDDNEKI
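Material: HEK293 cells with Y1 receptor plus CNG channel; times: compound incubation 1 h at room temperature, readout 45 min post-stimulation; signal: fluorescence, membrane potential probe; read-out basis: fluorescence ratio normalized to % inhibition between controls; benchmarks: full-block control isoproterenol-only wells, zero-block control NPY plus isoproterenol wells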
RAM network inh = blocks the yeast RAM network. S. cerevisiae dse1pr::URA3 reporter, 5-FOA growth OD615, 2 d; analog-sensitive cbk1-as2 kinase mutant strain. inhibition, % at 50 µM. hit rate 1.8% among 190,000. AID 868;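 active means inhibition above a set limit, 3 SD over mean compound inhibition, cut at about 8.4% in these data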;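 further: inhibition rescues growth on 5-FOA so higher OD means more RAM inhibition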
NPY2 pot ag = potentiators or agonists of human neuropeptide Y receptor Y2; AID 1359; activation, % at 3.6 µM; hit rate 0.45% among 220,000; P49146; cells expressing NPY-Y2, potentiator/agonist read-out; in the data active means activation above about 27%;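 further: cells stimulated with NPY near EC25 plus isoproterenol at EC100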
Insulin prom inh = TRM-6 insulin promoter activity inhibition. TRM-6 cells, insulin promoter-eGFP reporter, imaging; reporter expression induced with tamoxifen. inhibition, % at 2 µM. hit rate 0.9% among 130,000;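 active means inhibition above the mean plus 3 SD, with well images judged a real hit on visual review, cut at about 60% in these data, passing the limit was not always enough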
NPY-Y1 PAM-ag = potentiators or agonists of human neuropeptide Y receptor Y1 | hit rate 0.37% among 220,000 | NPY-Y1 expressing cells, potentiator/agonist activation | AID 1304 | activation, % at 3.6 µM | P25929; in the data active means activation above about 33%, passing the limit was not always enough;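 further: cells stimulated with NPY at EC10 then isoproterenol at EC100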
NPY-Y1 ant conf = confirmation of human neuropeptide Y receptor Y1 antagonists; AID 1254; hit rate 21% among 1,200; inhibition, % at 3.6 µM; HEK293-CNG NPY-Y1, membrane potential fluorescence, cAMP; NPY challenge against isoproterenol-raised cAMP; shares compounds with NPY-Y1 antag; in the data active means inhibition above about 20%
NPY2 antag ctr = antagonizes human NPY-Y2, counter-screen to NPY-Y1 antagonists; shares compounds with NPY-Y1 antag; HEK293 NPY-Y2 CNG membrane potential fluorescence, antagonism; cells given NPY, then isoproterenol; inhibition, % at 3.6 µM; hit rate 28% among 1,200; AID 1255
Numbers stand for hits; i = inactive; nt = no result given. Unless noted, no stated cut-off is given here; in the data, active means inhibition above about 17%; inactive means the rest.

SMILES	NPY Y2 blocker	NPY-Y1 antag	RAM network inh	NPY2 pot ag	Insulin prom inh	NPY-Y1 PAM-ag	NPY-Y1 ant conf	NPY2 antag ctr
O=C(NCCCN1CCOCC1)c1ccc(NC(=O)C2COc3ccccc3O2)cc1 (stereo not given)	nt	i	i	i	nt	i	nt	nt
COc1ccc(N(C)S(=O)(=O)c2ccc(Cl)c(C(=O)NCCc3ccc(Cl)cc3)c2)cc1	nt	29.4	i	i	i	i	i	i
COc1ccc(-c2ccc(-c3noc(-c4ccco4)n3)c(OC)n2)cc1	i	78.0	i	i	i	i	i	i
O=C(O)CNC(=O)/C(=C\c1ccc2c(c1)OCO2)NC(=O)c1ccc(Br)cc1	nt	i	i	i	i	i	nt	nt
Cc1nnc(SCC(=O)Nc2cc(S(=O)(=O)N3CCCC3)ccc2Cl)s1	nt	nt	nt	i	nt	i	nt	nt
Cc1nc(SCC(=O)NCc2ccc3c(c2)OCO3)c(C#N)c2c1CCCC2	i	21	i	i	nt	i	i	i
COc1cc(NC(=O)CN(C)Cc2cccc(F)c2)c(C)cc1[N+](=O)[O-]	nt	i	i	i	i	i	nt	nt
Cc1ccc(/C=C(\NC(=O)c2ccccc2)C(=O)NCC2CCCO2)o1 (stereo not given)	nt	i	i	i	nt	i	nt	nt
O=C(CSc1nnc(Cc2ccccc2)n1Cc1ccco1)NC12CC3CC(CC(C3)C1)C2	i	22.6	i	i	i	i	i	i
C#CCn1c(=NC(=O)c2ccc(S(=O)(=O)N3CCCc4ccccc43)cc2)sc2cc(S(N)(=O)=O)ccc21	i	24.2	i	i	i	i	i	30.9
O=C(N=Nc1c(O)[nH]c2ccc(F)cc12)C1COc2ccccc2O1 (stereo not given)	nt	nt	nt	i	nt	i	nt	nt
COc1cccc(C2=NOC(C(=O)NCc3cccs3)C2)c1 (stereo not given)	i	30.0	i	i	i	i	i	i
COc1ccc(C2CC(c3ccc4ccccc4c3)=NN2C(=O)CNC2CCCCC2)cc1 (stereo not given)	nt	30	i	i	i	i	37	33
CC1(C)Cc2nc(-c3ccccc3)nc(NNC(=O)c3ccco3)c2CO1	nt	nt	nt	i	nt	i	nt	nt
OC1CCCN(Cc2nc(Cc3ccccc3Cl)no2)C1 (stereo not given)	nt	i	i	i	i	i	nt	nt
O=C(C[n+]1cc(-c2ccccc2)n2c1CCCCC2)c1ccc(Cl)cc1	i	36.8	i	i	nt	i	25.2	21.8
CC(C(=O)Nc1c2c(cc3c1CCC3)CCC2)N1CCCC1 (stereo not given)	i	20.2	i	i	i	i	i	i
C=CCN1C(=O)C(Cc2ccccc2Cl)SC1=Nc1ccc(C(=O)O)cc1 (stereo not given)	nt	nt	nt	i	nt	i	nt	nt
Cc1ccc(C)c(Cn2c(CO)nc3ccccc32)c1	i	21	i	i	i	i	i	i
Cc1cc(NC(=O)CC2CCCC2)n(-c2nc3ccccc3[nH]2)n1	i	20.6	i	i	i	i	i	i
Fc1ccc(C(c2nnnn2Cc2ccco2)N2CCN(C3CCCCC3)CC2)cc1 (stereo not given)	i	28.9	i	i	i	i	i	i
Clc1ccc(-n2cccc2CN2CCc3c([nH]c4ccccc34)C2c2ccccn2)nc1 (stereo not given)	nt	26	i	i	nt	i	i	i
CC(C)OP(=O)(OC(C)C)C(NC(=O)c1ccccc1)C(N)=O (stereo not given)	nt	nt	nt	i	nt	i	nt	nt
O=C(NC1CCCCC1)C(c1ccc2ncccc2c1)N(Cc1cccs1)C(=O)c1cccs1 (stereo not given)	i	32	i	i	i	i	i	i
COc1ccc(C2=NOC(C(=O)NCc3ccc(F)cc3)C2)cc1OC (stereo not given)	i	32.7	i	i	i	i	i	i
SMILES	NPY Y2 blocker	NPY-Y1 antag	RAM network inh	NPY2 pot ag	Insulin prom inh	NPY-Y1 PAM-ag	NPY-Y1 ant conf	NPY2 antag ctr
COC(=O)c1c(C)oc(C)c1S(=O)(=O)NCc1ccc(Cl)cc1Cl	nt	nt	nt	i	nt	i	nt	nt
CN1CCN(NC(=O)c2cc(S(=O)(=O)Nc3ccc(Cl)cc3)ccc2Cl)CC1	nt	nt	nt	i	nt	i	nt	nt
CN(C)c1ccnc(Oc2ccc(C(C)(C)C)cc2)c1C#N	i	i	i	i	i	i	nt	nt
Cc1ccc(-c2c[n+](CC(=O)c3ccc(Br)cc3)c3n2CCCCC3)cc1	nt	35.4	i	i	i	i	52.0	30.6
Cn1cc(-c2nnc(-c3ccccc3)o2)c2ccccc21	i	i	i	i	i	i	nt	nt
COc1ccc(-c2cc(C(=O)Nc3ccccc3O)c3ccccc3n2)cc1OC	nt	27.2	i	i	nt	i	i	22.9
O=C(NNc1cccc(Cl)n1)c1ccccc1CC[N+](=O)[O-]	nt	23	i	i	i	i	i	i
COc1ccccc1/C=[N+](\[O-])C1SC(=S)N(C)C1(C)C (stereo not given)	nt	nt	nt	i	nt	i	nt	nt
CC1=CC(C)(C)n2c(O)c(N=N)c3cc(C)cc1c32	i	22.7	i	i	i	i	i	21.6
COc1ccc(NC(=O)CCSc2ccc(C)cc2)cc1S(=O)(=O)Nc1ccccc1Cl	i	25.4	8.8	i	nt	i	i	i
NC(=O)c1ccsc1NC(=O)CSc1nnc(Nc2ccccc2)s1	nt	i	i	i	i	i	nt	nt
NC(=O)CSc1nnc(-c2ccc(S(=O)(=O)N3CCCC3)cc2)o1	i	i	i	i	i	i	nt	nt
CCCCOC(=O)Cn1c(=N)n(CCC)c2ccccc21	i	40	i	i	nt	i	i	i
COCCNS(=O)(=O)c1ccc(C)c(C)c1C	nt	i	i	i	i	i	nt	nt
CCN(C(=O)CC(C)C)c1nnc(Cn2nnc3ccccc32)s1	nt	i	i	i	i	i	nt	nt
Cc1cccc2sc(NC(=O)c3cc(S(=O)(=O)N(C)C)ccc3N3CCCC3)nc12	nt	i	i	i	i	i	nt	nt
O=[N+]([O-])c1cc(C(F)(F)F)ccc1N1CCC(O)CC1	nt	i	i	i	nt	i	nt	nt
O=C(Cn1nc(CNc2ccc(Cl)cc2)[n+]2c1CCCCC2)c1ccccc1	i	i	i	i	nt	i	nt	nt
COC(=O)C1CCCN1S(=O)(=O)c1ccc2ccccc2c1 (stereo not given)	i	40.6	i	i	nt	i	57.0	26.9
O=C(Nc1ccc2c(c1)OCO2)c1ccc2nc[nH]c2c1	i	i	i	i	i	i	nt	nt
Cc1ccc(C(=O)OCc2ccc3c(c2)OCO3)cc1S(=O)(=O)N1CCCCC1	i	i	i	i	i	i	nt	nt
Cc1ccc(Cl)cc1N1CCN(CC(O)COCc2ccco2)CC1 (stereo not given)	i	21	i	i	nt	i	i	i
